Results from ChEMBL document CHEMBL5325427.
Values after ≈ are worked out from the molar mass of the structure shown. Active and inactive are the calls of the source. The rule behind the calls is not given here.

Key:
[1] = Selectivity index, ratio of CC50 for African green monkey Vero E6 cells to IC50 for antiviral activity against MERS-CoV NRCE-HKU270 infected in Vero E6 cells; format: toxicity, cell-based, Vero C1008; settings: read-out: Ratio CC50/IC50
[2] = Toxicity in Balb/c mouse assessed as effect on total protein at 12.5 to 25 mg/kg; format: organism-based; settings: in vivo, dose 12.5-25 mg/kg
Outline: (§1)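 Female Balb/c mice were randomised to vehicle (0.5% DMSO in PBS) or 12.5 or 25 mg/kg intraperitoneally daily for 14 days, then followed 12 days after treatment. Body weight, haematology and blood chemistry were compared with vehicle controls; n = 3–5.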

SARS-CoV-2 [3] = assay: Antiviral activity against SARS- CoV-2 infected in Vero E6 cells assessed as viral replication pretreated with cells for 24 hrs followed by viral infection for 1 hr and measured after 1 hr by plaque assay relative to control; format: functional, Severe acute respiratory syndrome coronavirus 2; settings: time 26 hrs
[4] = Toxicity in Balb/c mouse assessed as effect on total bilirubin at 12.5 to 25 mg/kg; format: organism-based; settings: in vivo, dose 12.5-25 mg/kg; outline: as §1
[5] = Toxicity in Balb/c mouse assessed as change in histological variation in heart at 12.5 to 25 mg/kg by H and E staining based analysis; format: organism-based; settings: in vivo, dose 12.5-25 mg/kg
Outline: (§2)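 After the 14-day daily intraperitoneal dosing (12.5 or 25 mg/kg, female Balb/c), liver, kidney, spleen, heart and lung were fixed 24 h in 10% neutral-buffered formalin and paraffin-embedded. Sections of 4 μm were stained with H&E. Lesions were scored nil 0, mild 1, moderate 2, severe 3.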

[6] = Toxicity in Balb/c mouse assessed as histological changes in liver by measuring toxicity score at 25 mg/kg by H and E staining based analysis; format: organism-based; settings: in vivo; outline: as §2
[7] = Permeability of the compound across apical to basolateral side in human Caco-2 cells at pH 6.5 to 7.4; format: ADME, cell-based; settings: Caco-2, pH 6.5, read-out: permeability
Outline: (§3)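 Caco-2 cells (0.5 × 10^6/well) were grown 7 days on collagen-coated transwell filters. Compound was dosed at 50, 75 and 100 μM input in 1% DMSO/HBSS, apical pH 6.5 and basolateral pH 7.4. Samples were taken every 30 min for 2 h in duplicate and quantified by LC/MS/MS. Papp was calculated from receiver concentration, time, area and mid-point donor and receiver concentrations. Monolayer integrity required fluorescein Papp below 1.5 × 10−6 cm/s.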

[8] = Toxicity in Balb/c mouse assessed as effect on body weight loss at 12.5 to 25 mg/kg, ip administered as multiple dose measured upto 15 days; format: organism-based; settings: in vivo, 360 h, dose 12.5-25 mg/kg, time < 15 day; outline: as §1
[9] = Toxicity in Balb/c mouse assessed as change in histological variation in spleen at 12.5 to 25 mg/kg by H and E staining based analysis; format: organism-based; settings: in vivo, dose 12.5-25 mg/kg; outline: as §2
Vero C1008 = assay: Cytotoxicity against African green monkey Vero E6 cells measured after 72 hrs by crystal violet staining based analysis; format: toxicity, cell-based; settings: chlorocebus sabaeus, vero c1008, 72 h
Outline: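 Vero-E6 cells were seeded at 3 × 10^5 cells/mL, grown 24 h at 37 °C with 5% CO2, then given graded compound concentrations in triplicate for 72 h. Stocks were made in 10% DMSO in DMEM. Cells were fixed in 10% formalin, stained with 0.1% crystal violet, dissolved in methanol and read at A570. CC50 was taken by nonlinear regression of log concentration versus normalised response against untreated cells.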

SARS-CoV-2 [10] = assay: Antiviral activity against SARS- CoV-2 infected in Vero E6 cells assessed as viral adsorption pretreated with cells for 24 hrs followed by viral infection and measured after 1 hr by crystal violet staining based analysis relative to control; format: functional, Severe acute respiratory syndrome coronavirus 2; settings: time 25 hrs
SARS-CoV-2 [11] = assay: Antiviral activity against SARS CoV-2 infected in human Caco-2 cells assessed as reduction in OAS1 expression at 20 ug/ml preincubated with cells for 24 hrs followed by viral infection and measured after 3 to 12 hrs by real-time PCR assay; format: functional, organism-based; settings: Severe acute respiratory syndrome coronavirus 2, dose 20.0 µg/ml, time lower 27.0 hrs, time upper […]
[12] = molecular target: Replicase polyprotein 1ab (Severe acute respiratory syndrome coronavirus 2) (UniProt P0DTD1); assay: Inhibition of SARS-CoV-2 3CLpro at 10 ug/ml preincubated with enzyme for 30 mins followed by substrate addition and measured after 4 hrs by fluorescence based analysis; settings: dose 10.0 µg/ml, time 4.5 hrs
Outline: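 Recombinant SARS-CoV-2 3CLpro (1.5 ng/μl) was pre-incubated with compound 30 min at RT. Fluorogenic substrate was added to a final 40 μM and incubated 4 h at RT. Fluorescence was read at Ex 360/Em 460 nm. Wells were run in triplicate and blank was subtracted.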

[13] = Toxicity in Balb/c mouse assessed as histological changes in spleen by measuring toxicity score at 12.5 to 25 mg/kg by H and E staining based analysis; format: organism-based; settings: in vivo, dose 12.5-25 mg/kg
[14] = Aqueous solubility of the compound in PBS buffer at pH 7.4 at 200 uM by microplate reader method; format: physicochemical
[15] = Toxicity in Balb/c mouse assessed as effect on glucose at 12.5 to 25 mg/kg; format: organism-based; settings: in vivo, dose 12.5-25 mg/kg; outline: as §1
[16] = Toxicity in Balb/c mouse assessed as effect on ALP at 12.5 to 25 mg/kg; format: organism-based; settings: in vivo, dose 12.5-25 mg/kg; outline: as §1
[17] = Permeability of the compound across apical to basolateral side in human Caco-2 cells assessed as drug recovery at pH 6.5 to 7.4; format: ADME, cell-based; settings: Caco-2, pH 6.5, read-out: Drug recovery; outline: as §3
[18] = Stability in CD-1 mouse liver microsomes assessed as half life at 1 uM in presence of NADPH by LC-MS-MS analysis; format: ADME, Microsome
[19] = Stability in human liver microsomes assessed as half life at 1 uM in presence of NADPH by LC-MS-MS analysis; format: ADME, Microsome
[20] = Toxicity in Balb/c mouse assessed as change in histological variation in lung at 12.5 to 25 mg/kg by H and E staining based analysis; format: organism-based; settings: in vivo, dose 12.5-25 mg/kg; outline: as §2
[21] = Toxicity in Balb/c mouse assessed as histological changes in lung by measuring toxicity score at 12.5 to 25 mg/kg by H and E staining based analysis; format: organism-based; settings: in vivo, dose 12.5-25 mg/kg; outline: as §2
[22] = Stability in CD-1 mouse liver microsomes assessed as compound remaining at 1 uM measured after 60 mins in absence of NADPH by LC-MS-MS analysis; format: ADME, Microsome; settings: read-out: Stability
Outline: (§4)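 Compound was incubated in liver microsomes without NADPH. Percent remaining was measured after 60 min.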

[23] = Toxicity in Balb/c mouse assessed as effect on AST at 12.5 to 25 mg/kg; format: organism-based; settings: in vivo, dose 12.5-25 mg/kg; outline: as §1
[24] = Toxicity in Balb/c mouse assessed as change in histological variation in kidney at 12.5 to 25 mg/kg by H and E staining based analysis; format: organism-based; settings: in vivo, dose 12.5-25 mg/kg; outline: as §2
[25] = Toxicity in Balb/c mouse assessed as effect on gamma GT at 12.5 to 25 mg/kg; format: organism-based; settings: in vivo, dose 12.5-25 mg/kg; outline: as §1
[26] = Toxicity in Balb/c mouse assessed as effect on urea at 12.5 to 25 mg/kg; format: organism-based; settings: in vivo, dose 12.5-25 mg/kg; outline: as §1
[27] = Toxicity in Balb/c mouse assessed as effect on body weight loss at 25 to 100 mg/kg, ip administered as single dose measured upto 15 days; format: organism-based; settings: in vivo, 360 h, dose 25-100 mg/kg, time < 15 day
[28] = Stability in human microsomes assessed as compound remaining at 1 uM measured after 60 mins in absence of NADPH by LC-MS-MS analysis; format: ADME, Microsome; settings: read-out: Stability; outline: as §4

**Q.** With `COc1ccc2[nH]c3c(c2c1)C[C@]1(OC)CC[C@H]2c4[nH]c5ccccc5c4CCN2[C@@H]1C3` as the compound, how does the selectivity ratio [1] read?
**A.** The selectivity ratio was 8.96.

**Q.** And the Activity [2]?
**A.** The Activity was “Non-Toxic”.

**Q.** And the Activity (SARS-CoV-2 [3])?
**A.** The Activity was 8.5%.

**Q.** What about the Activity [4] of the same compound?
**A.** The Activity was “Non-Toxic”.

**Q.** And the Activity [5]?
**A.** Its Activity is “Non-Toxic”.

**Q.** What about the Activity [6] of the same compound?
**A.** Its Activity is 0.

**Q.** What about the Papp A→B [7] of the same compound?
**A.** The Papp A→B was 5.9 ×10⁻⁶ cm/s.

**Q.** What about the Activity [8] of the same compound?
**A.** The Activity was “Non-Toxic”.

**Q.** And the Activity [9]?
**A.** Its Activity is “Non-Toxic”.

**Q.** What about the CC50 (Vero C1008) of the same compound?
**A.** The CC50 was 55.63 µg/mL (≈ 130 µM).

**Q.** And the Activity (SARS-CoV-2 [10])?
**A.** The Activity was 2.5%.

**Q.** What about the Activity (SARS-CoV-2 [11]) of the same compound?
**A.** The Activity was “Active”.

**Q.** What about the inhibition [12] of the same compound?
**A.** The inhibition was “inactive”.

**Q.** And the Activity [13]?
**A.** Its Activity is 0.

**Q.** What about the solubility at 200 µM [14] of the same compound?
**A.** The solubility at 200 µM was 166 µM (≈ 71 µg/mL).

**Q.** And the Activity [15]?
**A.** The Activity was “Non-Toxic”.

**Q.** And the Activity [16]?
**A.** Its Activity is “Non-Toxic”.

**Q.** What about the recovery [17] of the same compound?
**A.** The recovery was 77%.

**Q.** And the t1/2 [18]?
**A.** The t1/2 was > 1 h.

**Q.** What about the t1/2 [19] of the same compound?
**A.** Its t1/2 is > 1 h.

**Q.** What about the Activity [20] of the same compound?
**A.** Its Activity is “Non-Toxic”.

**Q.** What about the Activity [21] of the same compound?
**A.** The Activity was 0.

**Q.** What about the remaining at 1 h, 1 µM [22] of the same compound?
**A.** The remaining at 1 h, 1 µM was 108%.

**Q.** What about the Activity [23] of the same compound?
**A.** Its Activity is “Non-Toxic”.

**Q.** And the Activity [24]?
**A.** Its Activity is “Non-Toxic”.

**Q.** And the Activity [25]?
**A.** Its Activity is “Non-Toxic”.

**Q.** What about the Activity [26] of the same compound?
**A.** Its Activity is “Non-Toxic”.

**Q.** And the Activity [27]?
**A.** The Activity was “Non-Toxic”.

**Q.** What about the remaining at 1 h, 1 µM [28] of the same compound?
**A.** Its remaining at 1 h, 1 µM is 102%.
